# Assay: Cytotoxicity assay on MRC-5 fibroblasts
# Format: cell-based
# Details: human, MRC-5SV2 cells
# Procedure, shortened: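 MRC-5SV2 cells grown in MEM with L-glutamine, NaHCO3 and 5% hiFBS, seeded at 15,000 cells/well. Four-fold dilutions of test compound were added, with a highest in-test concentration of 64 μM. Cells were exposed for 72 h at 37 °C and 5% CO2, then incubated with resazurin for 4 h and read by fluorescence. CC50 was calculated from ≥2 independent experiments in duplicate.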
smiles,measurement,value
CC[n+]1c(-c2ccccc2)c2cc(N/N=N/c3cccc(C(=N)N)c3)ccc2c2ccc(N)cc21 [isometamidium],CC50 at 72 h,22.7 µM

# Source: paper PMC9111543 (International Journal for Parasitology: Drugs and Drug …, 2022)
